# Measured values taken from ChEMBL document CHEMBL4513216, “Probing the Open Global Health Chemical Diversity Library for Multistage-Active Starting Points for Next-Generation Antimalarials” (ACS Infect Dis, 2020).
# Experiment: Toxicity liver stage against HepG2, at 10uM
# Type: cell-based
# Set-up: test concentration 10 uM, cell line HepG2-A16-CD81EGFP
# Details: human, HepG2-A16-CD81EGFP cells; read-out: INHIBITION
# In short: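 Uninfected HepG2-A16-CD81EGFP cells, 3 × 10^3 per well, 1536-well, plated on prespotted compound at 10 μM final, parasite-free screening media added to match infected plates; puromycin 10 μM positive, DMSO 0.5% negative; run in parallel with 48 h PbLuc assay at 37 °C, 5% CO2; viability by CellTiter-Glo luminescence, normalized to controls.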
row,SMILES,cytotoxicity at 10 µM
1,CC(=O)NCC(=O)N1C[C@H](OCc2cccnc2)[C@H]2COC[C@H]21,-7.12%
2,CCN(C)C[C@@H]1CN(C(=O)NC2CCCCC2)C[C@@H]1CO,-1.53%
3,CCCn1cc(C(=O)N2CCOC(c3nc(-c4cccs4)no3)C2)cn1 (stereo unspecified),-4.22%
4,Cc1nc(N2CC[C@@H](c3ccc4ccccc4c3)[C@H](O)C2)no1,-3.65%
5,Cc1cc(C(=O)N(C)Cc2cccs2)nc(N2CCOCC2)n1,4.45%
6,Cn1nnc2c1C(COCC1CC1)CN(C(=O)[C@H]1CCCO1)C2 (stereo partly specified),-8.01%
7,CC(=O)N1CCCCC1c1nnc2n1CCNC2 (stereo unspecified),14.7%
8,CCN(Cc1cccnc1)C1CCN(c2ccccc2)C1=O (stereo unspecified),-0.483%
9,CNC(=O)c1nnc2ccc(N3CCOCC3)cc2n1,6.86%
10,CS(=O)(=O)CCNC(=O)NCCc1cc2ccccc2o1,2.8%
11,CCn1cnnc1C1CCN(C(=O)c2cc3c(s2)CCC3)CC1,-8.93%
12,COc1ccc(Br)cc1CCC(=O)N1CCCC(O)C1 (stereo unspecified),5.66%
13,CCCNC(=O)CCNC(=O)N1CCc2c(F)ccc(F)c2C1,-9.91%
14,CCNc1nc2cn(-c3ccc(CC)cc3)c(=O)c-2c[nH]1,-3.31%
15,O=C(c1cc2c(s1)CCC2)N1CCCC1c1noc(C2CC2)n1 (stereo unspecified),-8.18%
16,Cc1ccoc1C(=O)N1CC[C@H]2O[C@@H](C)C[C@H]2C1,-4.93%
17,O=C(c1ccnnc1)N1CCC2(CC1)CN(c1ccccn1)CCO2,-81.5%
18,CN(C)CCNC(=O)c1ccc(OC2CCN(CC3CC3)CC2)c(Cl)c1,-6.26%
19,CC(NC(=O)c1ccnn1C)c1ccc(OCC2CC2)c(F)c1 (stereo unspecified),48.8%
20,Cc1cncnc1C1CCN(CCO)CC1,-7.26%
21,COc1cccc(C(CO)NC(=O)Cc2ccc(F)c(Br)c2)c1 (stereo unspecified),8.44%
22,COc1ccc(-c2csc3c2c(N)nc(=O)n3CC(N)=O)cc1,-42.2%
23,N#Cc1ccc(C(=O)N2CCn3cc(CN4CCCCC4)nc3C2)cc1,-84.7%

row,SMILES,cytotoxicity at 10 µM
1,O=C(c1ccco1)N1CCCC2(C1)CN(c1nncs1)CCO2 (stereo unspecified),-99.3%
2,CCOCC1CN(Cc2ccc3c(c2)OCO3)Cc2nccn2C1 (stereo unspecified),-126%
3,Fc1cccc(OC2CCN(Cc3ncc[nH]3)CC2)c1,-31.2%
4,CC(C)(C)CCCC(=O)NS(=O)(=O)CC1CC1,-6.19%
5,Cc1cn2nc(N3CCCC3C(=O)N3CCSCC3)sc2n1 (stereo unspecified),10.9%
6,Cc1ccc(CNC2CCCN(Cc3noc(C4CC4)n3)C2)s1 (stereo unspecified),-6.01%
7,Cc1cnn(CC2CN(Cc3nnc(-c4ccccc4)o3)CCO2)c1 (stereo unspecified),-6.61%
8,Cc1nc(NC(=O)C(C)N2CCN(c3ccccc3F)CC2)sc1C (stereo unspecified),-0.879%
9,C[C@@H]1CN(CC(C)(C)N2CCOCC2)C[C@@]1(O)C1CC1,2.93%
10,COC(=O)c1ccc(N2CCN(CCN3CCOCC3)C(C)C2)cc1 (stereo unspecified),-13.6%
11,CCCc1cc(N2CCC(Cc3cccc(C(N)=O)c3)C2)nc(C)n1 (stereo unspecified),-1.62%
12,Cc1nc(C(=O)N2C[C@@H]3CN(S(C)(=O)=O)CCO[C@@H]3C2)cs1,1.98%
13,Cn1ncc2c1CCCC2NCc1cc(Br)cs1 (stereo unspecified),-0.481%
14,CNc1ncc(CN(C)C(=O)[C@@]23CNC[C@@H]2CN(C(=O)C2CC2)C3)cn1,4.67%
15,CC(C)c1nnc2n1CC(CNCc1nc3ccccc3s1)CC2 (stereo unspecified),13%
16,Cc1nc(C)n(C2CCCN(C(=O)Cc3n[nH]c4ccccc34)C2)n1 (stereo unspecified),-11.7%
17,COCCN1CCC(NCc2cccc(C)c2)C1 (stereo unspecified),2.76%
18,Cc1cnn(CCNCC(=O)Nc2ccc(Br)cn2)c1,1.9%
19,N#CC1COCCN1S(=O)(=O)c1ccc(F)c(Br)c1 (stereo unspecified),4.43%
20,Cc1cc(CN(C)C(=O)CN2CC3(CCNCC3)OC2=O)n(C)n1,9.81%
21,Cc1nc(C(C)C)ncc1C(=O)N1CCC(c2ccccc2C(=O)O)C1 (stereo unspecified),1.93%
22,COc1ccc2c(c1)C(C(=O)N(C)CCc1cnn(C)c1)CC(=O)N2 (stereo unspecified),-57.2%
23,COc1ccc2c(c1)OCC(CNC(=O)c1cnc(NC(C)C)nc1)C2 (stereo unspecified),-5.07%

row,SMILES,cytotoxicity at 10 µM
1,CN1CCC(CNC(=O)c2cccc(C(F)(F)F)c2)c2ccccc21 (stereo unspecified),17.4%
2,COCc1nc(C(=O)NS(=O)(=O)c2cc(F)ccc2F)cs1,-2.22%
3,Cc1n[nH]c2c1C(c1cc(F)cc(F)c1)SCC(=O)N2 (stereo unspecified),2.03%
4,CS(=O)(=O)c1ccc(CNC(=O)N2CCC(C(N)=O)C2)cc1 (stereo unspecified),-8.03%
5,CN(C)c1cc(C(=O)N2CCCN(Cc3cscn3)CC2)ccn1,-15%
6,Clc1ccc(CNc2ccc(Cl)cn2)cc1,6.96%
7,Cc1cnc(C(=O)N2CCN(Cc3csc(C)n3)CC2)cn1,-132%
8,COCCN1CCCC12CCN(Cc1cncn1C)CC2,8.52%
9,Cc1cnc(NC(=O)NCCOc2ncccc2Cl)s1,6.62%
10,CC(=O)N1CC[C@H]2CC(=O)N(C3CCCCC3)CC[C@H]2C1,0.325%
11,Cc1nc(O)cc(C2CCCN(Cc3c(Cl)cncc3Cl)C2)n1 (stereo unspecified),-5.4%
12,CSc1cccc(CNC(=O)[C@H]2CNC[C@H](C(=O)N3CCOCC3)C2)c1,-1.74%
13,N#Cc1cccnc1N1CCN(C(=O)c2cccs2)CC1,10.4%
14,CN(C)C[C@H]1OC[C@@H]2CCN(C(=O)c3cccn3C)C[C@@H]21,-2.29%
15,COc1ccc(C)cc1C(C(=O)O)N1CCN(Cc2ccccn2)CC1 (stereo unspecified),4.4%
16,CCS(=O)(=O)c1ccccc1N1CCC(NC(=O)C(C)C)CC1,-3.87%
17,Cn1c(NCC(O)c2ccc(Cl)cc2)c(C#N)c(=O)n(C)c1=O (stereo unspecified),-3.27%
18,CC(C)c1sc(Br)nc1C(=O)NCc1ccco1,-2.89%
19,CC(Cn1ccnc1)NC(=O)N1CCN(Cc2cccnc2)CC1 (stereo unspecified),4.31%
20,Cc1ccccc1CN1CCN(C(=O)c2cnc(C3CC3)[nH]c2=O)CC1,2.25%
21,CS(=O)(=O)N[C@H]1CCO[C@]2(CCN(CC3CCOCC3)C2)C1,-122%
22,COCCN(C(=O)c1ccsc1)c1ccc(C#N)cc1,4.19%
23,Cc1ccc(F)c(S(=O)(=O)Nc2cn(C)cc(Br)c2=O)c1,-7.73%

row,SMILES,cytotoxicity at 10 µM
1,CN(C)c1ccc(CC(=O)N[C@@H]2CCNC[C@H]2O)cc1,-7.82%
2,CN(CCOc1ccccc1F)C1CCOC1=O (stereo unspecified),-147%
3,O=C(CCc1cccs1)N1CCC(Nc2cccnn2)CC1,-10.5%
4,CCc1nc(C)ncc1C(=O)N1CCCC(n2nc(C)nc2C)C1 (stereo unspecified),-8.47%
5,Cc1ccc(C(=O)NCc2ccc(N3CCCC(C(N)=O)C3)cc2)o1 (stereo unspecified),0.742%
6,O=C(Nc1ccccc1)C1=NOC2(CCCN(C(=O)N3CCCC3)C2)C1 (stereo unspecified),-1.66%
7,CC(CN1CCCC1=O)NC(=O)c1ccc(C(F)(F)F)[nH]c1=O (stereo unspecified),-4.48%
8,CC(C)n1cc(C(=O)NCCc2cn3ccsc3n2)cn1,8.67%
9,CC(C)c1nccc(CN(C)Cc2cnn(-c3ccccc3)c2)n1,6.66%
10,CCS(=O)(=O)N1CCC2(CN(c3cc(OC)ncn3)C2)C1,0.325%
11,Cc1cc(C[C@@H]2CCC[C@H]2NCc2cccc(F)c2F)on1,-0.474%
12,Cc1ccccc1-c1ncc(CNCc2csc(C(C)C)n2)s1,0.264%
13,O=c1nc(SCc2ccncc2)c2c(n1CCO)CCC2,6.9%
14,O=C(Nc1nncs1)c1ccc(-n2cnnn2)cc1,5.25%
15,COc1ccc(CCNC(C)c2ccc3[nH]c(=O)[nH]c3c2)cc1OC (stereo unspecified),-16.8%
16,COCCNC(=O)C1CN(Cc2csc(C)n2)Cc2ccnn2C1 (stereo unspecified),-74.2%
17,CCC(NC(=O)c1ccco1)c1ccccc1OCC(=O)N1CCCC1 (stereo unspecified),4.9%
18,CCc1nccn1C1CCCN(C(=O)c2cncnc2C)C1 (stereo unspecified),-11.8%
19,COc1ccc(-n2ncc3c2NC(=O)CSC3CC(C)C)cc1 (stereo unspecified),-0.418%
20,COCCN1CC2(CCCN(C(=O)NCCc3cccs3)C2)CCC1=O (stereo unspecified),-8.14%
21,O=C1[C@H]2CN(CC3CCOCC3)C[C@H]2CN1Cc1cccc(F)c1,-118%
22,CCNc1cc2c(nn1)CCN(C(=O)c1cccc3c1OCO3)C2,-9.88%
23,CC(=O)Nc1ccc(Cl)c(C(=O)N(C)C(C)c2ccon2)c1 (stereo unspecified),-48.7%

row,SMILES,cytotoxicity at 10 µM
1,O=C(Nc1nnn[nH]1)c1ccc(I)c(F)c1,-2.56%
2,Cc1nonc1OCCNC(=O)CCCc1ccc(Cl)cc1,7.49%
3,CN1CCCCC1CC(=O)Nc1ccc2ncn(C)c2c1 (stereo unspecified),4.18%
4,Cc1ncn(CCNC(=O)Nc2ccc(OC(F)(F)F)cc2)c(=O)c1C,-1.32%
5,CCC1C(=O)NCCN1c1nccc(C)n1 (stereo unspecified),0.889%
6,CNC(=O)C1CCN(C(=O)NCc2ccc(C)n2C)CC1,-1.81%
7,CCc1nc(CN2CCN(C(=O)C3(C#N)CCCCC3)CC2)cs1,-3.6%
8,CNC(=O)c1ccc(N(C)C2CCC2)nn1,4.49%
9,CC(=O)Nc1ccc(C(=O)Nc2cnc3n2CCCC3)c(C)c1,-1.14%
10,CCc1nc2n(n1)CCCC2NC(=O)Nc1cccc(F)c1F (stereo unspecified),2.39%
11,COc1cccc(CC(=O)N2CCCC(n3nc(C)cc3C)C2)c1 (stereo unspecified),0.441%
12,C=C(C)COc1cccc(C(=O)N(CC)Cc2nccn2C)c1,-4.69%
13,COCCN1CCC2(C1)CN(c1ncc(F)cn1)C2,4.68%
14,CCC(C)[C@H](NC(=O)c1cc(Br)ccc1-n1cnnn1)C(=O)OC (stereo partly specified),2.58%
15,CNc1ncccc1C(=O)N1CCC2(CCN(C)C2)CC1,0.521%
16,Cc1ccnn1CCC(=O)N1CCN(C2CCc3ccccc3C2)CC1 (stereo unspecified),-118%
17,CC(=O)Nc1ncc(S(=O)(=O)N2CCOCC2)s1,4.81%
18,O=C(CC1CC1)N[C@@H]1CN(Cc2nccs2)C[C@@H]2CCCO[C@@H]21,8.85%
19,CC(C)OCCn1nnnc1Cc1ccc(Br)cc1,-5.58%
